Test [1] has as its system Rattus norvegicus. Description: Inhibition of prostate weight in Sprague-Dawley rat at 2 mg/day, po relative to control. It counts as functional, Prostate gland. In outline: (§1)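 Five-day antagonist assay in immature (about 50 g) castrated male Sprague–Dawley rats. Compound given po in 20% cyclodextrin once daily at 2 mg/day for 5 days, with testosterone propionate co-dosed sc in sesame oil at 0.1 mg/d ([…]). Read-out is % inhibition of testosterone-enhanced tissue weight, with vehicle control set to 100% and testosterone-alone control to 0%; n = 3/group.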

Test [2] concerns Rattus norvegicus. Description: Inhibition of seminal vesicle weight in Sprague-Dawley rat at 2 mg/day, po relative to control. It counts as functional. The method, boiled down: as §1
The subject of test [3] is Rattus norvegicus. Description: Stimulation of prostate weight in Sprague-Dawley rat at 2 mg/day, po relative to testosterone. It counts as functional, Prostate gland. In outline:
(§2)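 Agonist mode of a five-day modified Hershberger assay in immature (about 50 g) castrated male Sprague–Dawley rats. Activity is % stimulation of tissue weight, with vehicle-treated control set to 0% and testosterone-alone control to 100%.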

For test [4], the species on record is Rattus norvegicus. Description: Stimulation of levator ani muscle weight in Sprague-Dawley rat at 2 mg/day relative to testosterone. It counts as functional. The method, boiled down:
as §2

The species named for test [5] is Rattus norvegicus. Description: Stimulation of levator ani muscle weight in Sprague-Dawley rat relative to testosterone. It counts as functional. In outline:
as §2

For test [6], the species on record is Rattus norvegicus. Description: Stimulation of prostate weight in Sprague-Dawley rat relative to testosterone. It counts as functional, organism-based. The note with it: Prostate gland. The method, boiled down: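 Immature castrated male Sprague–Dawley rats (about 50 g) were dosed for five days. Prostate weight was expressed as percent stimulation: vehicle-treated controls were set to 0% and testosterone-alone controls to 100%. The testosterone propionate reference was given subcutaneously at the nape of the neck at 5 mg/kg in sesame oil.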

The species named for test [7] is Rattus norvegicus. Description: Stimulation of prostate weight in Sprague-Dawley rat at 3 mg/day relative to testosterone. It counts as functional, Prostate gland. In outline:
as §2

In test [8] the test system is Rattus norvegicus. Description: Stimulation of levator ani muscle weight Sprague-Dawley rat at 5 mg/kg, sc. It counts as functional. The settings on record: route subcutaneous. In outline: (§3)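 Testosterone propionate injected sc at the nape of the neck at 5 mg/kg in sesame oil, in immature (about 50 g) castrated male Sprague–Dawley rats in a five-day modified Hershberger assay. Read-out is stimulation of tissue weight.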

Test [9] deals with Rattus norvegicus. Description: Stimulation of prostate weight in Sprague-Dawley rat at 5 mg/kg, sc. The note with it: route subcutaneous. It counts as functional, Prostate gland. The method, boiled down:
as §3

In ChEMBL document CHEMBL1139725, “Synthesis and SAR of novel hydantoin derivatives as selective androgen receptor modulators” (2006) one finds Inhibition and Activity data, which are given here for 27 compounds.

Structures are written as SMILES. The source made the active and inactive calls. No cut-off for these calls is given here. Where only a bound is given, the exact number is not on record here.

By Inhibition is commonly meant the percentage by which the read-out fell short of the control. Read a low Inhibition as a response near the control.

Regarding `CC12CNC(=O)N1C(=O)N(c1ccc([N+](=O)[O-])c(C(F)(F)F)c1)C2=O` (stereo unspecified), the results for the Inhibition with Rattus norvegicus [1] and in the test on Rattus norvegicus [2] were 32% and 15%, respectively.

The compound `C[C@@]12CC(C(F)(F)F)=NN1C(=O)C(=O)N(c1ccc(C#N)c(C(F)(F)F)c1)C2=O` gave an Inhibition in the test on Rattus norvegicus [1] of 27%. In addition, the Activity with Rattus norvegicus [3] was 12%; in the test filed under Rattus norvegicus [4] it was 21%.

As for `CC12CNC(=O)N1C(=O)N(c1ccc(Cl)c(C(F)(F)F)c1)C2=O` (stereo unspecified), the Inhibition came out at 33% in the test with Rattus norvegicus [1] and 19% in the test on Rattus norvegicus [2].

Take `CC12COC(=O)N1C(=O)N(c1ccc(C#N)c(C(F)(F)F)c1)C2=O` (stereo unspecified): the Inhibition in the test with Rattus norvegicus [1] came to 75%; in the test on Rattus norvegicus [2], 80%.

Consider `C[C@@]12CCCN1C(=S)N(c1ccc(C#N)c(C(F)(F)F)c1)C2=O`, for which the values for the Inhibition in the test with Rattus norvegicus [1] and with Rattus norvegicus [2] were 78% and 95%, respectively. Besides, the result in the test listed under Rattus norvegicus [5] and in the test filed under Rattus norvegicus [6] was inactive.

For `CC(=O)Nc1ccc(C2=NN3C(=O)N(c4ccc(C#N)c(C(F)(F)F)c4)C(=O)C3(C)C2)cc1` (stereo unspecified), the Inhibition in the test on Rattus norvegicus [1] came out at 25%. Further, the Activity in the test with Rattus norvegicus [3] is on record as under 10%; in the test listed under Rattus norvegicus [4], 13%.

With `C[C@@]12CCCN1C(=O)N(c1ccc(Cl)c(Cl)c1)C2=O`, the Inhibition stood at 11% in the test on Rattus norvegicus [1] and 16% in the test on Rattus norvegicus [2]. In addition, the result in the test with Rattus norvegicus [3] (Prostate gland), in the test filed under Rattus norvegicus [5] and in the test listed under Rattus norvegicus [6] was inactive.

Regarding `C[C@@]12CCCN1C(=S)N(c1ccc(Cl)c(Cl)c1)C2=O`, the values for the Inhibition in the test with Rattus norvegicus [1] and in the test on Rattus norvegicus [2] were 17% and 27%, respectively. Further, the outcome with Rattus norvegicus [3] (Prostate gland), in the test listed under Rattus norvegicus [5] and in the test filed under Rattus norvegicus [6] was inactive.

In the test with Rattus norvegicus [1], `C[C@]12CC(C(F)(F)F)=NN1C(=O)N(c1ccc(C#N)c(C(F)(F)F)c1)C2=O` returned an Inhibition of 21%. Also, the Activity in the test filed under Rattus norvegicus [5] is reported as 42%; in the test filed under Rattus norvegicus [7], 14%.

Take `C[C@@]12CCCN1C(=O)N(c1ccc(C#N)c(C(F)(F)F)c1)C2=O`: the Inhibition in the test on Rattus norvegicus [1] is 69%; in the test with Rattus norvegicus [2], under 10%. For the same compound, the result in the test filed under Rattus norvegicus [5] and in the test filed under Rattus norvegicus [6] was inactive.

`C[C@@]12CC(C(F)(F)F)=NN1S(=O)(=O)N(c1ccc(C#N)c(C(F)(F)F)c1)C2=O` showed an Inhibition in the test with Rattus norvegicus [1] of 28%. The Activity with Rattus norvegicus [3] was found to be 41%; in the test filed under Rattus norvegicus [4], 66%.

Turning to `CCOC(=O)C1=NN2C(=O)N(c3ccc([N+](=O)[O-])c(C(F)(F)F)c3)C(=O)C2(C)C1` (stereo unspecified), the Inhibition with Rattus norvegicus [1] came to 35%. The Activity in the test with Rattus norvegicus [3] and in the test filed under Rattus norvegicus [4] was under 10% each time.

As for `CC12CC(C(F)(F)F)=NN1C(=O)N(c1ccc([N+](=O)[O-])c(C(F)(F)F)c1)C2=O` (stereo unspecified), the Inhibition in the test on Rattus norvegicus [1] was 39%. The Activity is 51% in the test with Rattus norvegicus [3] and 73% in the test listed under Rattus norvegicus [4].

For `CC12CNC(=O)N1C(=O)N(c1ccc(C#N)c(C(F)(F)F)c1)C2=O` (stereo unspecified), the Inhibition with Rattus norvegicus [1] is 79%; in the test with Rattus norvegicus [2], 86%.

For `CC12COC(=O)N1C(=O)N(c1ccc(Cl)c(C(F)(F)F)c1)C2=O` (stereo unspecified), the Inhibition is listed as 55% with Rattus norvegicus [1] and 51% with Rattus norvegicus [2].

Turning to `C[C@@]12CCCN1C(=S)N(c1ccc(Cl)c(C(F)(F)F)c1)C2=O`, the Inhibition is reported as 19% with Rattus norvegicus [1] and under 10% in the test with Rattus norvegicus [2]. Further, the outcome in the test filed under Rattus norvegicus [5] and in the test listed under Rattus norvegicus [6] was inactive.

Turning to `C[C@@]12CC(C(F)(F)F)=NN1C(=O)N(c1ccc(C#N)c(C(F)(F)F)c1)C2=O`, the Inhibition in the test on Rattus norvegicus [1] worked out at 26%. Besides, the Activity in the test listed under Rattus norvegicus [5] is 75%; in the test listed under Rattus norvegicus [7], 11%.

For `CN1CC2(C)C(=O)N(c3ccc(Cl)c(C(F)(F)F)c3)C(=O)N2C1=O` (stereo unspecified), the Inhibition is listed as 77% in the test with Rattus norvegicus [1] and 85% in the test on Rattus norvegicus [2].

Consider `C[C@@]12CCCN1C(=O)N(c1ccc(Cl)c(C(F)(F)F)c1)C2=O`, for which the Inhibition in the test on Rattus norvegicus [1] was 32%; in the test on Rattus norvegicus [2], under 10%. The outcome in the test listed under Rattus norvegicus [5] and in the test filed under Rattus norvegicus [6] was inactive.

On to `CC12COC(=O)N1C(=O)N(c1ccc([N+](=O)[O-])c(C(F)(F)F)c1)C2=O` (stereo unspecified), for which the Inhibition with Rattus norvegicus [1] is 43%; in the test with Rattus norvegicus [2], 28%.

The compound `CCOC(=O)C1=NN2C(=O)N(c3ccc(C#N)c(C(F)(F)F)c3)C(=O)C2(C)C1` (stereo unspecified) returned an Inhibition in the test on Rattus norvegicus [1] of 16%. The Activity in the test with Rattus norvegicus [3] and in the test filed under Rattus norvegicus [5] was under 10% each time.

As to `C[C@@]12CC(C(F)(F)F)=NN1[S+]([O-])N(c1ccc(C#N)c(C(F)(F)F)c1)C2=O` (stereo partly specified), in the test on Rattus norvegicus [1], the Inhibition is listed as 41%. The results for the Activity in the test on Rattus norvegicus [3] and in the test listed under Rattus norvegicus [4] were 58% and 117%, respectively.

Take `CCC(=O)O[C@H]1CC[C@H]2[C@@H]3CCC4=CC(=O)CC[C@]4(C)[C@H]3CC[C@]12C` [TESTOSTERONE PROPIONATE]: the Activity in the test on Rattus norvegicus [8] and with Rattus norvegicus [9] was 100% throughout.

As for `CC(O)(CS(=O)(=O)c1ccc(F)cc1)C(=O)Nc1ccc(C#N)c(C(F)(F)F)c1` (stereo unspecified) [BICALUTAMIDE], the values for the Inhibition in the test on Rattus norvegicus [1] and in the test on Rattus norvegicus [2] were 70% and 80%, respectively. Besides, the outcome in the test filed under Rattus norvegicus [5] and in the test listed under Rattus norvegicus [6] was inactive.

`CN1CC2(C)C(=O)N(c3ccc(C#N)c(C(F)(F)F)c3)C(=O)N2C1=O` (stereo unspecified): the Inhibition with Rattus norvegicus [1] was 87%; with Rattus norvegicus [2], 85%.

`CC12CC=NN1C(=O)N(c1ccc(C#N)c(C(F)(F)F)c1)C2=O` (stereo unspecified) had an Inhibition in the test on Rattus norvegicus [1] of 26%. Also, the Activity with Rattus norvegicus [3] and in the test listed under Rattus norvegicus [4] was under 10% in each case.

For the compound `CCOC(=O)C1=NN2C(=O)C(=O)N(c3ccc(C#N)c(C(F)(F)F)c3)C(=O)C2(C)C1` (stereo unspecified), the Inhibition in the test with Rattus norvegicus [1] amounted to 15%. Further, the Activity in the test on Rattus norvegicus [3] and in the test listed under Rattus norvegicus [4] was under 10% in each case.
